PG9 Ab binder – small molecules binding HIV-1 gp120 antibody PG9; 0.43% of 360,000 active; inhibition, % at 6.7 µM; TR-FRET gp120-PG9 antibody binding; in the data active means inhibition above about 8.5%
NR2E3 ag-1 – human photoreceptor-specific nuclear receptor agonism. Q9Y5X4. CHO-S Gal4-NCOR/VP16-NR2E3 two-hybrid, luciferase. inhibition of corepressor binding, % at 3.98 µM. 0.35% of 360,000 active. AID 602229;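 active means inhibition above the mean of all tested compounds plus 3 SD, cut at about 70% in these data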;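 further: 0% = DMSO with NR2E3 transfected cells and 100% = cells lacking NR2E3 construct; higher means lower luciferase signal from less NR2E3 corepressor binding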
NR1D1 modulator – modulates human Rev-erb alpha binding to DNA | Rev-erbα–FITC-DNA binding, fluorescence polarization, 90 min | AID 1259318 | 0.79% of 370,000 active | P20393 | activity, % at 10 µM;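 active means activity above about 14%, limit read from the data; passing the limit was not always enough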;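 further: 0% = DMSO wells with 35 nM protein and 100% = DMSO wells with 750 nM protein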
Target sequence (P20393 whole entry, looked up): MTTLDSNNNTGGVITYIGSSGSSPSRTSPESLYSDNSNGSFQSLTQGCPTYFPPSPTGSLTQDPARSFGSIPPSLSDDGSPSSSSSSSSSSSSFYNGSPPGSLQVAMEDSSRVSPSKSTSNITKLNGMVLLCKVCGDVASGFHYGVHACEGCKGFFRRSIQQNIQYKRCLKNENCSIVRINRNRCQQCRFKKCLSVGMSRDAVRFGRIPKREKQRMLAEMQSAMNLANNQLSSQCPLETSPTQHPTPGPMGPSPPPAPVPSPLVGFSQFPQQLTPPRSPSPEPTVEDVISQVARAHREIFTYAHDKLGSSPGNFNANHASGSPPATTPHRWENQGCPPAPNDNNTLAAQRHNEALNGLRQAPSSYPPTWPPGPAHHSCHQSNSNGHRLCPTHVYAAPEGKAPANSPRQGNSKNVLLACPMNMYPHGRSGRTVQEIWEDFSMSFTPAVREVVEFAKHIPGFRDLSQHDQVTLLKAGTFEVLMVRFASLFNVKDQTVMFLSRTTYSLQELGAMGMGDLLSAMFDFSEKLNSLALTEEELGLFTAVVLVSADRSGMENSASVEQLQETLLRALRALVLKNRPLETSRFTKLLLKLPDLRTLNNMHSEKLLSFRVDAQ
NR2E3 ag-2 – agonists of human nuclear receptor NR2E3 | AID 2300 | 0.12% of 320,000 active | GST-NR2E3/biotin-RetCOR TR-FRET, 1536-well | inhibition of corepressor binding, % at 4.78 µM;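 active means percent inhibition above the cutoff of mean plus 3 SD of all tested compounds, set per screening campaign, cut at about 20% in these data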;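 further: 0% = DMSO wells and 100% = biotin wells as full block of FRET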
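Assay system: NR2E3–RetCOR corepressor complex. Quantity: 1.35 nM GST-NR2E3. Buffer or medium: pH 7.5 Tris-based buffer. Reagent: biotinylated RetCOR corepressor at 7 nM final. Schedule: 5 h at 4 °C. Detection: TR-FRET, emission read at 617 and 671 nm. Replicates: one well per compound, singlicate testing.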
PG9 binder conf – confirmation of small molecules binding HIV-1 gp120 antibody PG9. shares compounds with PG9 Ab binder. TR-FRET PG9 antibody binding, biochemical. inhibition, % at 6.7 µM. 90% of 1,500 active. AID 651571; in the data active means inhibition above about 9%
PGV04 counter – binds control antibody PGV04 in PG9 binder counter-screen | TR-FRET PGV04 antibody-gp120 binding, biochemical | shares compounds with PG9 Ab binder | 95% of 1,500 active | inhibition, % at 6.7 µM; in the data active means inhibition above about 9.5%
PG9 bind DR – PG9 antibody binding, dose response. shares compounds with PG9 Ab binder. IC50, µM. AID 651848. 95 tested, under 10 active. TR-FRET PG9 antibody-gp120 binding inhibition; in the data active means IC50 below about 10 µM
PGV04 binding DR – binds control antibody PGV04 in PG9 counter-screen | IC50, µM | shares compounds with PG9 Ab binder | 20% of 95 active | TR-FRET binding to control antibody PGV04
PG126 DR counter – binds control antibody PG126 in PG9 counter-screen. TR-FRET binding to antibody PG126, counterscreen. shares compounds with PG9 Ab binder. 20% of 95 active. IC50, µM
* hit, by the source's call; i = inactive; nt = no result shown. An excerpt weighted towards active compounds, which were near 1.5% of everything screened. Unless noted, no stated cut-off is given here; in the data, active means IC50 below about 9 µM; inactive means the rest.

SMILES	PG9 Ab binder	NR2E3 ag-1	NR1D1 modulator	NR2E3 ag-2	PG9 binder conf	PGV04 counter	others
O=C(Nc1ccc(Br)cn1)c1cccc(C(=O)Nc2ccc(Br)cn2)c1	12*	-86	22	1	41*	55*
CCc1nnc(NC(=O)CN2CCN(c3ccccc3F)CC2)s1	0	-1	8	2	nt	nt
CCCOc1cccc(C(=O)Nc2ccc(Br)cc2F)c1	-1	3	-2	5	nt	nt
COc1ccccc1-c1cnc(C(O)c2ccc(Cl)c(Cl)c2)[nH]1 (stereo not given)	-2	-12	12	nt	nt	nt
CC(CCC(=O)NN)C1CCC2C3CCC4CC(O)CCC4(C)C3CCC12C (stereo not given)	1	6	-1	nt	nt	nt
COC(=O)C1CN(Cc2ccc(OC)cc2)CCS(=O)(=O)N1Cc1cn(Cc2ccc(OC)cc2)nn1 (stereo not given)	nt	nt	5	nt	nt	nt
CCOC(=O)[C@]12CCCC=C1N(CCCOC)C(=O)[C@@H]2CC(=O)NCc1cccs1	nt	nt	1	nt	nt	nt
CN(CCO)c1cccc2c1S(=O)(=O)N(Cc1cn(Cc3ccc(Cl)cc3)nn1)Cc1ccccc1O2	nt	nt	2	nt	nt	nt
O=C(Nc1cc(F)cc(F)c1)c1sc(Cl)nc1-c1ccccc1	9.6*	-3	19	-3	14*	42*
CCN1C(=O)C2(C(C(=O)c3cc4ccccc4o3)=C(O)C(=O)N2CCCN2CCOCC2)c2ccccc21 (stereo not given)	36*	-38	-4	10	45*	55*
Nc1nc2c(-c3ccc(Br)cc3)nnn2c2ccccc12	11*	-154	5	2	13*	30*
Cc1cccc(C(=O)Nc2nc3ncccn3c2-c2ccc(F)cc2)c1	nt	nt	-5	nt	nt	nt
Cc1ccc2oc(=O)c3cnn(CC(=O)NCCN(C)C)c3c2c1	-2	-58	7	4	nt	nt
COc1cccc(C(=O)Nc2cc(C(=O)NCc3ccc(C)cc3)ccc2N2CCC3(CC2)CC(c2ccccc2)=NO3)c1	11*	-55	2	7	4	6
COC(=O)c1cc(NC(=O)NC2CCCCN(Cc3cccc(Cl)c3)C2=O)cc(C(=O)OC)c1 (stereo not given)	nt	nt	5	nt	nt	nt
CNc1nn(-c2cccc(Cl)c2)nc1N	21*	-75	1	-3	21*	27*
S=c1nc[nH]c2c1[nH]c1ccccc12	79*	-51	-1	4	48*	29*	PG9 bind DR=i;PGV04 binding DR=i;PG126 DR counter=i
CN(C)C1(CNC(=O)CC(NC(=O)c2ccccc2Cl)c2ccccc2)CCCCC1 (stereo not given)	17*	-25	9	4	8.9*	9.6*
COC(=O)[C@]12C[C@H](CC(=O)N3CCSCC3)C(=O)N(Cc3ccco3)C1=C[C@H](C(C)(C)C)O[C@@H]2C	nt	nt	-1	nt	nt	nt
Cc1cc(=O)oc2cc(NC(=O)C3COc4ccccc4O3)ccc12 (stereo not given)	16*	-36	11	8	39*	33*	PG9 bind DR=>67;PGV04 binding DR=i;PG126 DR counter=i
COc1ccccc1-c1c(C(F)(F)F)oc2cc(OCC(=O)Nc3ccccc3C(F)(F)F)ccc2c1=O	12*	-15	2	-3	20*	37*
CCOC(=O)c1cc2sccc2n1CC(=O)Nc1ccc(OC)cc1	12*	9	7	-1	16*	31*
O=C(COC(=O)c1ccccc1NC(=O)c1ccco1)Nc1ccc2c(c1)OCO2	11*	4	-1	0	9.2*	12*
Nc1nonc1NC(=O)NN=C1CCCCC1	0	10	-1	-2	nt	nt
CCOC(=O)C1CCN(C(=O)CCc2nnc3ccc(N4CCC(C)CC4)nn23)CC1	1	8	0	-1	nt	nt
SMILES	PG9 Ab binder	NR2E3 ag-1	NR1D1 modulator	NR2E3 ag-2	PG9 binder conf	PGV04 counter	others
CC(C)(C)NC(=O)[C@H]1CCC2C3CCC4NC(=O)C=C[C@]4(C)C3CC[C@@]21C (stereo not given in full)	nt	nt	3	nt	nt	nt
Cc1ccccc1Cn1cc(CN2[C@@H](C)COc3cc(Br)ccc3S2(=O)=O)nn1	nt	nt	0	nt	nt	nt
O=C(CSc1nnc(-c2c[nH]c3ccccc23)o1)c1ccc(-c2ccccc2)cc1	18*	15	3	-2	22*	43*
CC1CCN(C(=O)Cn2cnc3c(cnn3C(C)(C)C)c2=O)CC1	11*	-88	-1	-3	8	10*
COc1cc(OC)cc(-c2c(Sc3ccccc3)c3cc(-c4ccc(OC)c(OC)c4)ccc3n2C)c1	19*	-4	14	nt	34*	19*	PG9 bind DR=i;PGV04 binding DR=i;PG126 DR counter=i
COc1ccc(NS(=O)(=O)c2cc(N)ccc2N2CCCC2)cc1	-2	-35	11	nt	nt	nt
CC(=O)c1cccc(NC(=O)CSc2nnc(-c3ccc(S(=O)(=O)N4CCCC4)cc3)o2)c1	31*	-7	8	1	37*	46*
S=c1nc[nH]c2c1[nH]c1ccc(Cl)cc12	34*	-45	-7	-2	15*	17*
COc1ccc2cc(CN(CC3COCCO3)S(=O)(=O)c3ccc(Cl)cc3)c(=O)[nH]c2c1 (stereo not given)	24*	-45	2	-1	26*	31*
CC(=O)OC1CC(C)(C)N(OC(=O)c2ccccc2)C(C)(C)C1	1	6	4	1	nt	nt
CCCOc1ccc(C2C(C(=O)c3cc4ccccc4o3)=C(O)C(=O)N2c2cc(C)on2)cc1 (stereo not given)	6	-20	-6	15	nt	nt
Nc1c(CC(=O)O)cccc1C(=O)c1ccccc1	nt	nt	-4	nt	nt	nt
COc1cc(OC)cc(C(=O)Nc2sc3c(c2C(N)=O)CCC3)c1	50*	-52	13	3	18*	31*
CCOC(=O)c1nn(-c2ccc(C)cc2)c(=O)cc1OCC(=O)Nc1cccc(OC)c1	2	-33	-10	-2	nt	nt
Clc1ccc(-c2nnc3sc(-c4ccc(Br)o4)nn23)c(Cl)c1	-4	6	8	2	nt	nt
O=C(Nc1ccccc1)c1ccc(COc2ccccc2)cc1	13*	-26	4	2	12*	16*
COC(=O)CNC(=O)[C@H](Cc1ccccc1)NC1(C(=O)NCCc2c[nH]c3ccccc23)CCCCC1	nt	nt	4	nt	nt	nt
Cc1onc(-c2c(F)cccc2Cl)c1C(=O)Nc1nnc(-c2ccccc2)s1	9.6*	-10	-1	3	15*	23*
c1nc(NCC2CCCC2)c2cc(-c3ccc4c(c3)OCO4)ccc2n1	nt	nt	3	nt	nt	nt

Screening data: PubChem, several laboratories
